Published values gathered from unrelated publications.
Compare with care: the assays were run in different laboratories. pIC50, pKd, pKi: −log10 of the molar value.
Nectin-4: Nectin-4 (Homo sapiens, UniProt Q96NY8)
Oprm1: Mu-type opioid receptor (Oprm1, Mus musculus, UniProt P42866)
PFF0160c: Dihydroorotate dehydrogenase (quinone), mitochondrial (PFF0160c, Plasmodium falciparum, UniProt Q08210)
SIGMAR1: Sigma non-opioid intracellular receptor 1 (SIGMAR1, Homo sapiens, UniProt Q99720)

SMILES	target	effect on	mode	technique	quantity	result
CCCC[C@@H]1NC(=O)[C@H](Cc2ccc(O)cc2)NC(=O)[C@@H]2CCCN2C(=O)[C@H](CCC(=O)O)NC(=O)[C@H](C)NC(=O)[C@H](Cc2ccccc2)NC(=O)[C@@H]2CSCCC(=O)N3CN(CN(C3)C(=O)CCSC[C@H](NC(C)=O)C(=O)N[C@@H](CC(C)(C)C)C(=O)N3CCC[C@H]3C(=O)N[C@@H](CCC(=O)O)C(=O)N[C@H](CCCCNC(=O)CCc3cn(CCOCCOCCOCCOCCOCCC(=O)N[C@H]4CSCCC(=O)N5CN6CN(C5)C(=O)CCSC[C@H](NC(=O)[C@@H](CC(=O)O)NC(=O)[C@H](Cc5cccc7ccccc57)NC(=O)[C@@H]5CCCN5C4=O)C(=O)N[C@@H](CCSC)C(=O)N[C@@H](CCCCNC(=N)N)C(=O)N[C@@H](CC(=O)O)C(=O)N[C@@H](Cc4c[nH]c5ccccc45)C(=O)N[C@@H](CO)C(=O)N[C@@H]([C@@H](C)O)C(=O)N4CCC[C@H]4C(=O)N4C[C@H](O)C[C@H]4C(=O)N[C@@H](Cc4c[nH]c5ccccc45)C(=O)N[C@H](C(N)=O)CSCCC6=O)nn3)C(=O)N3CCC[C@H]3C(=O)N[C@@H](Cc3ccc(O)cc3)C(=O)N2)C(=O)CCSC[C@@H](C(N)=O)NC1=O	Nectin-4	binding		SPR	pKd	8.60
O=C(N[C@H]1C=C[C@@]2(O)[C@H]3Cc4ccc(O)c5c4[C@@]2(CCN3CC2CC2)[C@H]1O5)c1c[nH]c2cnccc12	Oprm1	ligand displacement		radioligand	pKi	8.94
CCn1c(-c2ccccc2)cc2nnc3ccccc3c21	PFF0160c	enzyme activity	inhibitor	absorbance	pIC50	6.34
CCCC[C@@H]1NC(=O)[C@H](Cc2ccc(O)cc2)NC(=O)[C@@H]2CCCN2C(=O)[C@H](CC(=O)O)NC(=O)[C@H](C)NC(=O)[C@H](Cc2ccccc2)NC(=O)[C@@H]2CSCCC(=O)N3CN(CN(C3)C(=O)CCSC[C@@H](C(=O)N[C@@H](C)C(N)=O)NC1=O)C(=O)CCSC[C@H](NC(C)=O)C(=O)N[C@@H](CC(C)(C)C)C(=O)N1CCC[C@H]1C(=O)N[C@@H](CCC(=O)O)C(=O)N[C@H](CCCCNC(=O)CCc1cn(CCOCCOCCOCCOCCOCCC(=O)NCCCC[C@H]3NC(=O)[C@H](Cc4cccc5ccccc45)NC(=O)[C@@H]4CCCN4C(=O)[C@@H](NC(C)=O)CSCCC(=O)N4CN5CN(C4)C(=O)CCSC[C@H](NC3=O)C(=O)N[C@@H](CCSC)C(=O)N[C@@H](CCCCNC(=N)N)C(=O)N[C@@H](CCC(=O)O)C(=O)N[C@@H](Cc3c[nH]c4ccccc34)C(=O)N[C@@H](CO)C(=O)N[C@@H]([C@@H](C)O)C(=O)N3CCC[C@H]3C(=O)N3C[C@H](O)C[C@H]3C(=O)N[C@@H](Cc3c[nH]c4ccccc34)C(=O)N[C@H](C(N)=O)CSCCC5=O)nn1)C(=O)N1CCC[C@H]1C(=O)N[C@@H](Cc1ccc(O)cc1)C(=O)N2	Nectin-4	binding		SPR	pKd	8.74
C[C@@H]1CN(c2ccc(O)c(NS(=O)(=O)c3ccc(-c4ccco4)cc3)c2)C[C@H](C)N1	Dihydroorotate dehydrogenase (quinone), mitochondrial (PFF0160c, Plasmodium falciparum, UniProt Q08210, E182D)	enzyme activity	inhibitor	absorbance	pIC50	5.40
Cc1c(-c2ccccc2)oc2c(C(=O)OCCN3CCCCC3)cccc2c1=O	SIGMAR1	ligand displacement		radioligand	pKi	< 5.00
CCCC[C@@H]1NC(=O)[C@H](Cc2ccc(O)cc2)NC(=O)[C@@H]2CCCN2C(=O)[C@H](CC(=O)O)NC(=O)[C@H](C)NC(=O)[C@H](Cc2ccccc2)NC(=O)[C@@H]2CSCCC(=O)N3CN(CN(C3)C(=O)CCSC[C@@H](C(=O)N[C@@H](CNC(=O)CCc3cn(CCOCCOCCOCCOCCOCCOCCOCCOCCOCCOCCNC(=O)N[C@H]4CSCCC(=O)N5CN6CN(C5)C(=O)CCSC[C@H](NC(=O)[C@@H](CC(=O)O)NC(=O)[C@H](Cc5cccc7ccccc57)NC(=O)[C@@H]5CCCN5C4=O)C(=O)N[C@@H](CCSC)C(=O)N[C@@H](CCCCNC(=N)N)C(=O)N[C@@H](CC(=O)O)C(=O)N[C@@H](Cc4c[nH]c5ccccc45)C(=O)N[C@@H](CO)C(=O)N[C@@H]([C@@H](C)O)C(=O)N4CCC[C@H]4C(=O)N4C[C@H](O)C[C@H]4C(=O)N[C@@H](Cc4c[nH]c5ccccc45)C(=O)N[C@H](C(N)=O)CSCCC6=O)nn3)C(N)=O)NC1=O)C(=O)CCSC[C@H](NC(=O)[C@H](C)NC(C)=O)C(=O)N[C@@H]([C@@H](C)CC)C(=O)N[C@@H](CCC(=O)O)C(=O)N[C@@H](CCC(=O)O)C(=O)NCC(=O)N[C@@H](CCC(N)=O)C(=O)N[C@@H](Cc1ccc(O)cc1)C(=O)N2	Nectin-4	binding		SPR	pKd	8.77
Cc1noc(-c2cccs2)c1C(=O)NCCc1cccc(Cl)c1	PFF0160c	enzyme activity	inhibitor	absorbance	pIC50	6.16
O=C(N[C@@H]1C=C[C@@]2(O)[C@H]3Cc4ccc(O)c5c4[C@@]2(CCN3CC2CC2)[C@H]1O5)c1c[nH]c2ncccc12	Oprm1	ligand displacement		radioligand	pKi	9.55
Fc1ccc([C@@H]2CCNC[C@H]2COc2ccc3c(c2)OCO3)cc1	SIGMAR1	ligand displacement		radioligand	pKi	6.44
CC(C)C(NC(=O)Cc1cccc2ccccc12)C(=O)Nc1cccc(C#N)c1 (centres unmarked)	PFF0160c	enzyme activity	inhibitor	absorbance	pIC50	5.81
CCCC[C@@H]1NC(=O)[C@H](Cc2ccc(O)cc2)NC(=O)[C@@H]2CCCN2C(=O)[C@H](CC(=O)O)NC(=O)[C@H](C)NC(=O)[C@H](Cc2ccccc2)NC(=O)[C@@H]2CSCCC(=O)N3CN(CN(C3)C(=O)CCSC[C@@H](C(=O)N[C@@H](CNC(=O)CCc3cn(CCOCCOCCOCCOCCOCCOCCOCCOCCOCCOCCOCCOCCOCCOCCOCCOCCOCCOCCOCCOCCOCCOCCOCCNC(=O)N[C@H]4CSCCC(=O)N5CN6CN(C5)C(=O)CCSC[C@H](NC(=O)[C@@H](CC(=O)O)NC(=O)[C@H](Cc5cccc7ccccc57)NC(=O)[C@@H]5CCCN5C4=O)C(=O)N[C@@H](CCSC)C(=O)N[C@@H](CCCCNC(=N)N)C(=O)N[C@@H](CC(=O)O)C(=O)N[C@@H](Cc4c[nH]c5ccccc45)C(=O)N[C@@H](CO)C(=O)N[C@@H]([C@@H](C)O)C(=O)N4CCC[C@H]4C(=O)N4C[C@H](O)C[C@H]4C(=O)N[C@@H](Cc4c[nH]c5ccccc45)C(=O)N[C@H](C(N)=O)CSCCC6=O)nn3)C(N)=O)NC1=O)C(=O)CCSC[C@H](NC(=O)[C@H](C)NC(C)=O)C(=O)N[C@@H]([C@@H](C)CC)C(=O)N[C@@H](CCC(=O)O)C(=O)N[C@@H](CCC(=O)O)C(=O)NCC(=O)N[C@@H](CCC(N)=O)C(=O)N[C@@H](Cc1ccc(O)cc1)C(=O)N2	Nectin-4	binding		SPR	pKd	8.74
O=C(N[C@H]1C=C[C@@]2(O)[C@H]3Cc4ccc(O)c5c4[C@@]2(CCN3CC2CC2)[C@H]1O5)c1c[nH]c2ccncc12	Oprm1	ligand displacement		radioligand	pKi	9.15
COc1ccc(CN2CCN(Cc3ccccc3)CC2)cc1	SIGMAR1	ligand displacement		radioligand	pKi	7.86
